Laboratory results published in ChEMBL document CHEMBL1124186, “Synthesis and evaluation of tylosin-related macrolides modified at the aldehyde function: a new series of orally effective antibiotics” (1988).

How the values were obtained:
[1] = tested on: Staphylococcus epidermidis; assay: In vitro antimicrobial activity against Staphylococcus epidermidis EPI1; assay type: functional
Haemophilus influenzae [2] = assay: In vitro antimicrobial activity against aerobic bacteria Haemophilus influenzae 76; assay type: functional
Staphylococcus aureus [3] = assay: In vitro antimicrobial activity against aerobic bacteria Staphylococcus aureus V135; assay type: functional
Anaerococcus prevotii = assay: In vitro antimicrobial activity against anaerobic bacteria peptococcus prevoti 1281; assay type: functional
[4] = tested on: Bacteroides thetaiotaomicron; assay: In vitro antimicrobial activity against anaerobic bacteria bacteroides thetaiotaomicron 1438; assay type: functional
Streptococcus pneumoniae [5] = assay: In vivo effective dose against experimental infections in mice Strep. pneumoniae park when administered sc; assay type: functional
Haemophilus influenzae [6] = assay: In vitro antimicrobial activity against Haemophilus influenzae.; assay type: functional
[7] = tested on: Prevotella melaninogenica; assay: In vitro antimicrobial activity against anaerobic bacteria bacteroides melaninogenicus 1856,; assay type: functional
Fusobacterium = assay: In vitro antimicrobial activity against anaerobic bacteria fusobacterium symbiosum 1470; assay type: functional
[8] = tested on: Staphylococcus epidermidis; assay: In vitro antimicrobial activity against aerobic bacteria Streptococcus epi 270; assay type: functional
Bacteroides fragilis [9] = assay: In vitro antimicrobial activity against anaerobic bacteria bacteroides fragilis 1877; assay type: functional
Eikenella corrodens = assay: In vitro antimicrobial activity against anaerobic bacteria bacteroides corrodens 1874; assay type: functional
[10] = tested on: Peptoniphilus asaccharolyticus; assay: In vitro antimicrobial activity against anaerobic bacteria peptococcus asaccharolyticus 1302; assay type: functional
Streptococcus pneumoniae [11] = assay: In vitro antimicrobial activity against Streptococcus pneumoniae; assay type: functional
Streptococcus viridans = assay: In vitro antimicrobial activity against aerobic bacteria Streptococcus viridans 9943; assay type: functional
Streptococcus [12] = assay: In vitro antimicrobial activity against aerobic bacteria Streptococcus B 5; assay type: functional
Streptococcus [13] = assay: In vitro antimicrobial activity against aerobic bacteria Streptococcus D 8043; assay type: functional
Staphylococcus aureus [14] = assay: In vitro antimicrobial activity against aerobic bacteria Staphylococcus aureus X400; assay type: functional
Staphylococcus aureus [15] = assay: In vivo effective dose against experimental infections in mice Staphylococcus aureus X1 when administered sc; assay type: functional
Bacteroides fragilis [16] = assay: In vitro antimicrobial activity against anaerobic bacteria bacteroides fragilis 111; assay type: functional
Streptococcus [17] = assay: In vitro antimicrobial activity against aerobic bacteria Streptococcus C 24; assay type: functional
Enterococcus faecium = assay: In vitro antimicrobial activity against Streptococcus faecium X66; assay type: functional, streptococcus fae-cium
[18] = tested on: Peptostreptococcus anaerobius; assay: In vitro antimicrobial activity against anaerobic bacteria eubacterium peptostreptococcus anaerobius 1428,; assay type: functional
Streptococcus [19] = assay: In vitro antimicrobial activity against aerobic bacteria Streptococcus D 2041; assay type: functional
Streptococcus pyogenes [20] = assay: In vitro antimicrobial activity against Streptococcus pyogenes C203; assay type: functional
Streptococcus pneumoniae [21] = assay: In vivo effective dose against experimental infections in mice Strep. pneumoniae park when administered orally; assay type: functional; conditions: po
[22] = In vitro antimicrobial activity against anaerobic bacteria peptostreptococcus intermedius 1264; assay type: functional
Streptococcus sanguinis = assay: In vitro antimicrobial activity against aerobic bacteria Streptococcus sanguis MX132; assay type: functional
Clostridium perfringens = assay: In vitro antimicrobial activity against anaerobic bacteria clostridium perfringens 81,; assay type: functional
Streptococcus pyogenes [23] = assay: In vivo effective dose against experimental infections in rodent caused by Streptococcus pyogenes C203 when administered sc; assay type: functional
Streptococcus [24] = assay: In vitro antimicrobial activity against aerobic bacteria Streptococcus B 14; assay type: functional
Streptococcus pneumoniae [25] = assay: In vitro antimicrobial activity against aerobic bacteria Streptococcus pneumoniae B1-438; assay type: functional, streptococcus pneum
Clostridioides difficile = assay: In vitro antimicrobial activity against anaerobic bacteria Clostridium difficile 2994; assay type: functional
Collinsella aerofaciens [26] = assay: In vitro antimicrobial activity against anaerobic bacteria eubacterium aerofaciens 1235; assay type: functional
[27] = tested on: Fusobacterium necrophorum; assay: In vitro antimicrobial activity against anaerobic bacteria usobacterium necrophorum 6054A; assay type: functional
Streptococcus [28] = assay: In vitro antimicrobial activity against aerobic bacteria Streptococcus B 8; assay type: functional
Bacteroides fragilis [29] = assay: In vitro antimicrobial activity against anaerobic bacteria bacteroides fragilis 1936B,; assay type: functional
Chlamydia trachomatis = assay: In vitro antimicrobial activity against chlamydia trachomatis.; assay type: functional
Staphylococcus aureus [30] = assay: In vitro antimicrobial activity against Staphylococcus aureus X1; assay type: functional
Haemophilus influenzae [31] = assay: In vitro antimicrobial activity against aerobic bacteria Haemophilus influenzae MX366; assay type: functional
[32] = tested on: Prevotella melaninogenica; assay: In vitro antimicrobial activity against anaerobic bacteria bacteroides melaninogenicus 2736; assay type: functional
Phocaeicola vulgatus = assay: In vitro antimicrobial activity against anaerobic bacteria bacteroides vulgatus 1211; assay type: functional
Staphylococcus aureus [33] = assay: In vivo effective dose against experimental infections in mice Staphylococcus aureus X1 when administered orally; assay type: functional; conditions: po
Cutibacterium acnes = assay: In vitro antimicrobial activity against anaerobic bacteria propionibacterium acnes 79; assay type: functional
Streptococcus [34] = assay: In vitro antimicrobial activity against aerobic bacteria Streptococcus D 9960; assay type: functional
Clostridium septicum = assay: In vitro antimicrobial activity against anaerobic bacteria clostridium septicum 1128; assay type: functional
[35] = tested on: Staphylococcus epidermidis; assay: In vitro antimicrobial activity against aerobic bacteria Streptococcus epi 222; assay type: functional
Streptococcus [36] = assay: In vitro antimicrobial activity against aerobic bacteria Streptococcus G Kruder; assay type: functional; conditions: Streptococcus; read-out: MIC
Staphylococcus aureus [37] = assay: In vitro antimicrobial activity against aerobic bacteria Staphylococcus aureus V41; assay type: functional
Staphylococcus aureus [38] = assay: In vitro antimicrobial activity against aerobic bacteria Staphylococcus aureus 513E; assay type: functional
Staphylococcus aureus [39] = assay: In vitro antimicrobial activity against aerobic bacteria Staphylococcus aureus V140,; assay type: functional
Haemophilus influenzae [40] = assay: In vitro antimicrobial activity against aerobic bacteria Haemophilus influenzae 465; assay type: functional
[41] = tested on: Haemophilus parainfluenzae; assay: In vitro antimicrobial activity against aerobic bacteria Haemophilus parainfluenzae 9796; assay type: functional
Streptococcus pyogenes [42] = assay: Effective dose against Streptococcus pyogenes C203 when administered sc; assay type: functional
Outline: (§1)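 Mouse protection test: infected mice were dosed twice, at 1 and 5 h postinfection, either subcutaneously or orally. […] The result is expressed as ED50 in mg/kg × 2.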

Streptococcus pyogenes [43] = assay: Effective dose against Streptococcus pyogenes administered orally; assay type: functional; conditions: po; outline: as §1
Streptococcus pyogenes [44] = assay: In vivo effective dose against experimental infections in rodent caused by Streptococcus pyogenes C203 when administered orally; assay type: functional; conditions: po
Haemophilus influenzae [45] = assay: In vitro antimicrobial activity against aerobic bacteria Haemophilus influenzae MX366,; assay type: functional
Collinsella aerofaciens [46] = assay: In vitro antimicrobial activity against anaerobic bacteria aerofaciens 1235; assay type: functional
Streptococcus pyogenes [47] = assay: Antimicrobial activity against Streptococcus pyogenes C203; assay type: functional

CC[C@H]1OC(=O)C[C@@H](O)[C@H](C)[C@@H](O[C@@H]2O[C@H](C)[C@@H](O)[C@H](N(C)C)[C@H]2O)[C@@H](CCN=[N+]=[N-])C[C@@H](C)C(=O)/C=C/C(C)=C/[C@@H]1CO[C@@H]1O[C@H](C)[C@@H](O)[C@@H](OC)[C@H]1OC
0.25 µg/mL: MIC (Staphylococcus aureus [3]) | MIC (Staphylococcus aureus [14]) | MIC (Streptococcus pyogenes [20]) | MIC [35] | MIC (Staphylococcus aureus [39])
3.8 mg/kg: ED50 (Streptococcus pyogenes [23])
1 µg/mL: MIC [7] | MIC [10] | MIC (Streptococcus sanguinis)
0.12 µg/mL: MIC [1] | MIC (Staphylococcus aureus [30]) | MIC (Staphylococcus aureus [37]) | MIC (Staphylococcus aureus [38])
< 0.5 µg/mL: MIC [18] | MIC (Clostridium perfringens) | MIC (Clostridioides difficile) | MIC (Clostridium septicum)
2 µg/mL: MIC (Anaerococcus prevotii) | MIC [4] | MIC (Fusobacterium) | MIC (Bacteroides fragilis [9]) | MIC (Eikenella corrodens) | MIC (Streptococcus pneumoniae [11]) | MIC (Bacteroides fragilis [16]) | MIC [22] | MIC (Collinsella aerofaciens [26]) | MIC (Bacteroides fragilis [29]) | MIC [32] | MIC (Phocaeicola vulgatus)
> 50 mg/kg: ED50 (Streptococcus pneumoniae [21])
> 20 mg/kg: ED50 (Streptococcus pneumoniae [5])
18 mg/kg: ED50 (Staphylococcus aureus [33])
8 µg/mL: MIC (Streptococcus [12]) | MIC (Streptococcus [28]) | MIC (Streptococcus [34])
2.8 mg/kg: ED50 (Staphylococcus aureus [15])
4 µg/mL: MIC (Haemophilus influenzae [2]) | MIC (Streptococcus [13]) | MIC (Enterococcus faecium)
16 µg/mL: MIC (Haemophilus influenzae [6]) | MIC (Streptococcus [19]) | MIC (Streptococcus [24]) | MIC [27] | MIC (Cutibacterium acnes)
64 µg/mL: MIC (Streptococcus [36])
0.5 µg/mL: MIC (Streptococcus [17]) | MIC (Chlamydia trachomatis)
> 128 µg/mL: MIC [8] | MIC (Streptococcus viridans) | MIC (Streptococcus pneumoniae [25])
32 µg/mL: MIC (Haemophilus influenzae [31])

CC[C@H]1OC(=O)C[C@@H](O)[C@H](C)[C@@H](O[C@@H]2O[C@H](C)[C@@H](O[C@H]3C[C@@](C)(O)[C@@H](O)[C@H](C)O3)[C@H](N(C)C)[C@H]2O)[C@@H](CC=O)C[C@@H](C)C(=O)/C=C/C(C)=C/[C@@H]1CO[C@@H]1O[C@H](C)[C@@H](O)[C@@H](OC)[C@H]1OC [TYLOSIN]
2 µg/mL: MIC (Enterococcus faecium)
42 mg/kg: ED50 (Streptococcus pyogenes [44])
< 0.03 µg/mL: MIC (Fusobacterium) | MIC [32]
16 µg/mL: MIC (Haemophilus influenzae [2]) | MIC [41] | MIC (Haemophilus influenzae [6]) | MIC (Haemophilus influenzae [45])
0.06 µg/mL: MIC [10]
1 µg/mL: MIC [1] | MIC (Staphylococcus aureus [3]) | MIC [4] | MIC (Bacteroides fragilis [9]) | MIC (Eikenella corrodens) | MIC (Streptococcus [12]) | MIC (Streptococcus [13]) | MIC (Staphylococcus aureus [14]) | MIC (Streptococcus [19]) | MIC (Clostridioides difficile) | MIC (Streptococcus [28]) | MIC (Bacteroides fragilis [29]) | MIC (Phocaeicola vulgatus) | MIC (Streptococcus [34]) | MIC (Staphylococcus aureus [37]) | MIC (Staphylococcus aureus [38]) | MIC (Staphylococcus aureus [39])
32 µg/mL: MIC (Haemophilus influenzae [40])
0.12 µg/mL: MIC (Collinsella aerofaciens [46])
1.3 mg/kg: ED50 (Streptococcus pyogenes [23])
> 128 µg/mL: MIC [8] | MIC (Streptococcus viridans) | MIC (Streptococcus pneumoniae [25])
0.25 µg/mL: MIC [7] | MIC (Streptococcus pneumoniae [11]) | MIC (Streptococcus [17]) | MIC (Streptococcus pyogenes [20]) | MIC (Clostridium perfringens) | MIC (Streptococcus pyogenes [47]) | MIC (Chlamydia trachomatis) | MIC [35] | MIC (Streptococcus [36])
8 µg/mL: MIC (Anaerococcus prevotii) | MIC [18]
0.5 mg/kg: ED50 (Streptococcus pyogenes [42]) | ED50 (Streptococcus pyogenes [43])
0.5 µg/mL: MIC (Bacteroides fragilis [16]) | MIC [22] | MIC (Streptococcus sanguinis) | MIC [27] | MIC (Staphylococcus aureus [30]) | MIC (Cutibacterium acnes) | MIC (Clostridium septicum)
